From ChEMBL document CHEMBL4251563, “Design and synthesis of thienopyrimidine urea derivatives with potential cytotoxic and pro-apoptotic activity against breast cancer cell line MCF-7” (Eur J Med Chem, 2018)
Each block holds one compound with its values, some of them ahead of it.

What was measured:
[1] = tested on: MCF7; assay: Antiproliferative activity against human MCF7 cells after 48 hrs by sulforhodamine B assay; assay type: functional, cell-based; settings: MCF7, 48 h
How it was run: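 MCF-7 cells seeded at 5×10^4–10^5 cells/well, allowed to attach 24 h, then exposed to 0, 5, 12.5, 25 and 50 µg/mL for 48 h. Compounds were dissolved in DMSO and diluted with saline; controls got vehicle only; four wells per concentration. Cells fixed with cold 50% TCA, stained with 0.4% SRB, dye solubilised in 10 mM tris pH 10.5, OD read at 564 nm. Survival fraction = OD treated/OD control; IC50 taken from the survival-versus-concentration plot.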

[2] = tested on: MCF7; assay: Potency index, ratio of doxorubicin IC50 to compound IC50 for antiproliferative activity against human MCF7 cells; assay type: functional
[3] = tested on: MCF7; assay: Cell cycle arrest in human MCF7 cells assessed as increase in accumulation at pre-G1 phase at 7.1 uM after 24 hrs by propidium iodide staining-based flow cytometry relative to control; assay type: functional
How it was run: (§1)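 MCF-7 cells treated 24 h with 7.10 µM. Cells washed with ice-cold PBS, fixed in ice-cold 70% ethanol, resuspended with 0.1 mg/mL RNase and stained with propidium iodide. DNA content read by FACSCalibur flow cytometry to give phase distribution (pre-G1/sub-G1, G1, S, G2/M).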

[4] = tested on: MCF7; assay: Cell cycle arrest in human MCF7 cells assessed as increase in accumulation at G2/M phase at 7.1 uM after 24 hrs by propidium iodide staining-based flow cytometry relative to control; assay type: functional; how it was run: as §1
[5] = tested on: MCF7; assay: Cell cycle arrest in human MCF7 cells assessed as accumulation at G1 phase at 7.1 uM after 24 hrs by propidium iodide staining-based flow cytometry (reference value: 66.4%); assay type: functional; how it was run: as §1
[6] = tested on: MCF7; assay: Cell cycle arrest in human MCF7 cells assessed as accumulation at G2/M phase at 7.1 uM after 24 hrs by propidium iodide staining-based flow cytometry (reference value: 7.2%); assay type: functional; how it was run: as §1
[7] = tested on: MCF7; assay: Cell cycle arrest in human MCF7 cells assessed as accumulation at S phase at 7.1 uM after 24 hrs by propidium iodide staining-based flow cytometry (reference value: 25.2%); assay type: functional; how it was run: as §1
[8] = tested on: MCF7; assay: Induction of apoptosis in human MCF7 cells assessed as necrotic cells at 7.1 uM after 24 hrs by Annexin V-FITC/propidium iodide staining based flow cytometry (reference value: 0.1%); assay type: functional
[9] = tested on: MCF7; assay: Induction of apoptosis in human MCF7 cells assessed as late apoptotic cells at 7.1 uM after 24 hrs by Annexin V-FITC/propidium iodide staining based flow cytometry (reference value: 0.3%); assay type: functional
[10] = tested on: MCF7; assay: Induction of apoptosis in human MCF7 cells assessed as early apoptotic cells at 7.1 uM after 24 hrs by Annexin V-FITC/propidium iodide staining based flow cytometry (reference value: 0.7%); assay type: functional
[11] = tested on: MCF7; assay: Induction of apoptosis in human MCF7 cells assessed as viable cells at 7.1 uM after 24 hrs by Annexin V-FITC/propidium iodide staining based flow cytometry (reference value: 99.9%); assay type: functional
[12] = tested on: MCF7; assay: Induction of apoptosis in human MCF7 cells assessed as early apoptotic cells at 7.1 uM after 24 hrs by Annexin V-FITC/propidium iodide staining based flow cytometry relative to control; assay type: functional
[13] = tested on: MCF7; assay: Induction of apoptosis in human MCF7 cells assessed as BAX expression levels at 7.1 uM after 24 hrs by SYBR Green dye-based RT-PCR analysis (reference value: 196 IU/ml); assay type: functional
[14] = tested on: MCF7; assay: Induction of apoptosis in human MCF7 cells assessed as Bcl2 expression levels at 7.1 uM after 24 hrs by SYBR Green dye-based RT-PCR analysis (reference value: 538306 IU/ml); assay type: functional
[15] = tested on: MCF7; assay: Induction of apoptosis in human MCF7 cells assessed as p53 expression levels at 7.1 uM after 24 hrs by SYBR Green dye-based RT-PCR analysis (reference value: 244 IU/ml); assay type: functional
[16] = tested on: MCF7; assay: Induction of apoptosis in human MCF7 cells assessed as active caspase3 expression levels at 7.1 uM after 24 hrs by SYBR Green dye-based RT-PCR analysis (reference value: 75 IU/ml); assay type: functional
[17] = target: DNA topoisomerase 2-beta (Homo sapiens, UniProt Q02880); assay: Inhibition of human topoisomerase 2beta after 2 hrs at 37 degC by ELISA
Chain of DNA topoisomerase 2-beta (Q02880 whole entry): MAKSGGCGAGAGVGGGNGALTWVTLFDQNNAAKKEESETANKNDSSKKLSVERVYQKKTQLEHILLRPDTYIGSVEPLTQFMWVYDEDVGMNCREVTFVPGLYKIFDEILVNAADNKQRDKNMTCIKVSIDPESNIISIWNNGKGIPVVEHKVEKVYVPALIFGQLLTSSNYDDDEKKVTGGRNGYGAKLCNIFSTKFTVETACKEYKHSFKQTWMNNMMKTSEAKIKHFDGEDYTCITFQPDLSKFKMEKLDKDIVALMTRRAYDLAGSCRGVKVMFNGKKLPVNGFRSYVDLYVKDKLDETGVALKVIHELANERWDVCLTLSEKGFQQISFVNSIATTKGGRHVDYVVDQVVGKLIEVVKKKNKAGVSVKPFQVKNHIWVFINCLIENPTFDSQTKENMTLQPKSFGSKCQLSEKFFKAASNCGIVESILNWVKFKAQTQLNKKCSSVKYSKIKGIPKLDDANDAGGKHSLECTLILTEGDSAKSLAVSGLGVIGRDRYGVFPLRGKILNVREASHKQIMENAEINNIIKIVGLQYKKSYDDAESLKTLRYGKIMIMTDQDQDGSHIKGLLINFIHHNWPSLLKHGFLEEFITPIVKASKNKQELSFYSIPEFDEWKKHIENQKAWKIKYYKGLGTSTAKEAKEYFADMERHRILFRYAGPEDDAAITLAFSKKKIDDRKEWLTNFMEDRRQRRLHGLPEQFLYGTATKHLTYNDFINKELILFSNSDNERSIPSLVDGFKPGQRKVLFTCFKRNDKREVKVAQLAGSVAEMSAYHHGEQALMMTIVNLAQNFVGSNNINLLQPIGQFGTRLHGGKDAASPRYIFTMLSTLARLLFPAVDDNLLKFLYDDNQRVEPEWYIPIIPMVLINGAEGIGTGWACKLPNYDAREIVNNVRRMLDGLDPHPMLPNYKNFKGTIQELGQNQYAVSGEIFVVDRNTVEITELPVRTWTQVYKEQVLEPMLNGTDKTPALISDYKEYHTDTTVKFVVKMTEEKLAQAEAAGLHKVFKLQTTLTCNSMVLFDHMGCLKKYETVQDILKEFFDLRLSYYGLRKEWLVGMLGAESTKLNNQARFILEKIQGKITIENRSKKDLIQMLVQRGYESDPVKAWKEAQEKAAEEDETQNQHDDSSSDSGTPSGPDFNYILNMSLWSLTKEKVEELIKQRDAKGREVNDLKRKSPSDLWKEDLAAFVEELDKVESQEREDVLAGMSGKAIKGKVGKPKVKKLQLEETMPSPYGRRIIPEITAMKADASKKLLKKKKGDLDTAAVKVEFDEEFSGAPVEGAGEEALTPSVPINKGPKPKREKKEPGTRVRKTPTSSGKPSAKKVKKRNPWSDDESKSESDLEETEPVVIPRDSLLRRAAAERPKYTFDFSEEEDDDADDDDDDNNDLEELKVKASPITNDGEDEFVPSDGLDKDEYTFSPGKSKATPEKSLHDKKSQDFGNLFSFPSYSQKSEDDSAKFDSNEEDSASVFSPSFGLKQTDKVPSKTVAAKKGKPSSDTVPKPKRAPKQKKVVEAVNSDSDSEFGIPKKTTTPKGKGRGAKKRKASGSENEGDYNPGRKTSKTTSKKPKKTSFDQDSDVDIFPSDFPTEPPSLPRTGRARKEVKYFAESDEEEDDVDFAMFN
How it was run: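 Sandwich ELISA: standard or sample incubated 2 h at 37°C, then biotin-antibody 1 h at 37°C, then HRP-avidin 1 h at 37°C, then TMB 15–30 min at 37°C in the dark. OD read at 450 nm.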

[18] = target: T1, Vascular endothelial growth factor receptor 2 (Homo sapiens, UniProt P35968); assay: Inhibition of human VEGFR2 after 2 hrs by ELISA
T1 sequence (P35968 whole entry): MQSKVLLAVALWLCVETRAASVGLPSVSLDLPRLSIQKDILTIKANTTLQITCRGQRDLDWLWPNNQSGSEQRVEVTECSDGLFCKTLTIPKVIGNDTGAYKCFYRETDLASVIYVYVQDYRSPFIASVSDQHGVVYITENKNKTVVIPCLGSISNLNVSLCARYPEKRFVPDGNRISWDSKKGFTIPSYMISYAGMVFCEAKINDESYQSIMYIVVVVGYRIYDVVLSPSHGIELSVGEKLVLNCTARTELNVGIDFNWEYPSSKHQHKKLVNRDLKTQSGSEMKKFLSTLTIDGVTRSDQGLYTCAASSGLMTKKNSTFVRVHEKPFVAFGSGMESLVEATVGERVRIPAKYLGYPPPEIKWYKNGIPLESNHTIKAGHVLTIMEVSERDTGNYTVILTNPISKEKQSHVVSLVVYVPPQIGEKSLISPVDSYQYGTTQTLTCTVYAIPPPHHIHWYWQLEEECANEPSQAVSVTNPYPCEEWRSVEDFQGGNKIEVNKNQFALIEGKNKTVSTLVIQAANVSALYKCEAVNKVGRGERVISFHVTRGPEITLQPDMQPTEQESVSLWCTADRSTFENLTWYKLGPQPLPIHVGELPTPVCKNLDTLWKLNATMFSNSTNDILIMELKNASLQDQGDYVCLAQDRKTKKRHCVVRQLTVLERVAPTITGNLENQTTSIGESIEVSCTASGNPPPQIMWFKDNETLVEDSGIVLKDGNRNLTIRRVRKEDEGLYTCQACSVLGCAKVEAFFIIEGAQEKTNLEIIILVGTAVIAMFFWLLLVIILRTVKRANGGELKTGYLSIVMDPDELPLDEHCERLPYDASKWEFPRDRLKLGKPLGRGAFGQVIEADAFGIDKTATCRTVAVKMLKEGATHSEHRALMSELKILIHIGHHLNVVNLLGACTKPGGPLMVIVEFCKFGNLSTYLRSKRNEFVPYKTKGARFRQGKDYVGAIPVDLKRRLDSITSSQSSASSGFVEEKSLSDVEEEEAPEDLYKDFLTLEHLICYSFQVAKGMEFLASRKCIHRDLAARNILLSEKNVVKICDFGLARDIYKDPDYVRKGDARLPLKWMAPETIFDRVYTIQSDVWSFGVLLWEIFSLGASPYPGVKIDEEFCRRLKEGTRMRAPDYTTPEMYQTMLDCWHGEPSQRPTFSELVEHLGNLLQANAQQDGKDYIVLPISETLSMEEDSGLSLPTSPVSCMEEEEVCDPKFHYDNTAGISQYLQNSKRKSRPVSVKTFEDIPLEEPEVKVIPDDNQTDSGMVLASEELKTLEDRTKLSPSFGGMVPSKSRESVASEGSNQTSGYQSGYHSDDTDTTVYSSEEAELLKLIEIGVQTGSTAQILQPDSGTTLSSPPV

[19] = target: T1, Vascular endothelial growth factor receptor 2; assay: Potency index, ratio of sorafenib IC50 to compound IC50 for inhibition of human VEGFR2
[20] = tested on: MCF7; assay: Cell cycle arrest in human MCF7 cells assessed as accumulation at subG1 phase at 7.1 uM after 24 hrs by propidium iodide staining-based flow cytometry (reference value: 1.2%); assay type: functional; how it was run: as §1

Structure (SMILES): Cc1cccc(Cl)c1NC(=O)NNc1ncnc2sc3c(c12)CCCC3
IC50 [1]: 90.2 µM

Structure (SMILES): COc1cccc2c1C(=O)c1c(O)c3c(c(O)c1C2=O)C[C@@](O)(C(=O)CO)C[C@@H]3O[C@H]1C[C@H](N)[C@H](O)[C@H](C)O1 [DOXORUBICIN]
IC50 [1]: 10.6 µM | Activity [13]: 1824021 IU/ml | Activity [14]: 8 IU/ml | Activity [15]: 1271.6 IU/ml | Activity [16]: 363940 IU/ml | IC50 [17]: 3.5 µM

Structure (SMILES): S=C(Nc1ccccc1)Nc1nnc2c3c4c(sc3ncn12)CCCC4
IC50 [1]: 80.9 µM

Structure (SMILES): Cc1cccc(Cl)c1NC(=O)Nc1nnc2c3c4c(sc3ncn12)CCCC4
IC50 [1]: 29.1 µM

Structure (SMILES): O=C(NNc1ncnc2sc3c(c12)CCCC3)Nc1ccc(Cl)c(C(F)(F)F)c1
IC50 [1]: 53.4 µM

Structure (SMILES): O=C(Nc1cccc(C(F)(F)F)c1)Nc1nnc2c3c4c(sc3ncn12)CCCC4
IC50 [1]: 68.5 µM

Structure (SMILES): O=C(NNc1ncnc2sc3c(c12)CCCC3)Nc1c(Cl)cccc1Cl
IC50 [1]: 88.9 µM

Structure (SMILES): Cc1cccc(Cl)c1-n1c(-c2ccc(Br)cc2)co/c1=N\c1ccc(Nc2ncnc3sc4c(c23)CCCC4)cc1
IC50 [1]: 235 µM

Structure (SMILES): O=C(Nc1cc(C(F)(F)F)ccc1F)Nc1nnc2c3c4c(sc3ncn12)CCCC4
IC50 [1]: 71.9 µM

Structure (SMILES): Brc1ccc(-c2cs/c(=N\c3ccc(Nc4ncnc5sc6c(c45)CCCC6)cc3)n2-c2ccccc2)cc1
IC50 [1]: 37.3 µM

Structure (SMILES): Cc1cccc(NC(=S)Nc2nnc3c4c5c(sc4ncn23)CCCC5)c1
IC50 [1]: 99.9 µM

Structure (SMILES): O=C(NNc1ncnc2sc3c(c12)CCCC3)Nc1cc(C(F)(F)F)ccc1F
IC50 [1]: 28.2 µM

Structure (SMILES): O=C(Nc1ccc(Nc2ncnc3sc4c(c23)CCCC4)cc1)Nc1cc(C(F)(F)F)ccc1F
IC50 [1]: 10.3 µM | Ratio IC50 [2]: 1.03 - 1.5

Structure (SMILES): O=C(NNc1ncnc2sc3c(c12)CCCC3)Nc1cccc(C(F)(F)F)c1
IC50 [1]: 22.7 µM

The next lines start with results.

IC50 [1]: 51.5 µM
Structure (SMILES): S=C(Nc1ccc(Cl)cc1)Nc1ccc(Nc2ncnc3sc4c(c23)CCCC4)cc1

IC50 [1]: 7.1 µM | IC50 [17]: 9.29 µM | IC50 [18]: 0.2 µM | Ratio IC50 [19]: 2.1
Structure (SMILES): O=C(Nc1ccc(Nc2ncnc3sc4c(c23)CCCC4)cc1)Nc1ccc(Cl)c(C(F)(F)F)c1
Ratio IC50 [2]: 1.03 - 1.5 | fold change (FC) [3]: 15.1 | fold change (FC) [4]: 2.2 | Activity [5]: 36.3% | Activity [6]: 16.3% | Activity [7]: 29.2% | Activity [8]: 3% | Activity [9]: 7% | Activity [10]: 21% | Activity [11]: 69% | fold change (FC) [12]: 30 | Activity [13]: 389968 IU/ml | Activity [14]: 131 IU/ml | Activity [15]: 77214 IU/ml | Activity [16]: 64223 IU/ml | Activity [20]: 18.2%

IC50 [1]: 38.8 µM
Structure (SMILES): Cc1cccc(NC(=S)Nc2ccc(Nc3ncnc4sc5c(c34)CCCC5)cc2)c1

IC50 [1]: 79.1 µM
Structure (SMILES): COc1ccc(NC(=S)Nc2ccc(Nc3ncnc4sc5c(c34)CCCC5)cc2)cc1

IC50 [1]: 53.9 µM
Structure (SMILES): Cc1cccc(Cl)c1NC(=O)Nc1ccc(Nc2ncnc3sc4c(c23)CCCC4)cc1

IC50 [1]: 51.7 µM
Structure (SMILES): O=C(Nc1ccc(Nc2ncnc3sc4c(c23)CCCC4)cc1)Nc1cccc(C(F)(F)F)c1

IC50 [1]: 56.1 µM
Structure (SMILES): Cc1ccc(NC(=S)Nc2ccc(Nc3ncnc4sc5c(c34)CCCC5)cc2)cc1

IC50 [1]: 52.1 µM
Structure (SMILES): Cc1cccc(Cl)c1NC(=S)Nc1ccc(Nc2ncnc3sc4c(c23)CCCC4)cc1

IC50 [1]: 9.55 µM
Structure (SMILES): S=C(Nc1ccc(Br)cc1)Nc1ccc(Nc2ncnc3sc4c(c23)CCCC4)cc1
Ratio IC50 [2]: 1.03 - 1.5

IC50 [1]: 103 µM
Structure (SMILES): O=C(Nc1ccc(Nc2ncnc3sc4c(c23)CCCC4)cc1)Nc1c(Cl)cccc1Cl

IC50 [1]: 48.2 µM
Structure (SMILES): S=C(Nc1ccccc1)Nc1ccc(Nc2ncnc3sc4c(c23)CCCC4)cc1
